The structures appear in SMILES notation.

Assay [1] concerns the target T1, Sphingosine 1-phosphate receptor 4 (Homo sapiens, UniProt O95977).
T1 sequence (O95977 whole entry): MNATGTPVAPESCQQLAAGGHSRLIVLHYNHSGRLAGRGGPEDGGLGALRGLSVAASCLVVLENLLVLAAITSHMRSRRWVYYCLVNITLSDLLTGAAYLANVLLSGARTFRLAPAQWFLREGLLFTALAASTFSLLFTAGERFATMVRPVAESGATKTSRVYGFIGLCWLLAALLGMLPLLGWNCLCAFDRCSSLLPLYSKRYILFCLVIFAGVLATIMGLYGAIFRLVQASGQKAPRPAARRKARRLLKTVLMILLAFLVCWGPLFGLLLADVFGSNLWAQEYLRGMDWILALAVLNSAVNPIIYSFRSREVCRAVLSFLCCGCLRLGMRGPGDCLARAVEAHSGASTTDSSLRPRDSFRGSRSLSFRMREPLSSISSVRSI
The assay is described as follows: In vitro binding affinity towards human Sphingosine 1-phosphate receptor 4 expressed in HEK293T cells was determined using [gamma-35S]-GTP as radioligand. It is filed as cell-based, HEK-293T. Put shortly: (§1)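 Membranes (5 µg) from HEK293T cells expressing the relevant human S1P receptor plus G-protein, incubated in GTP-binding buffer (HEPES 50 mM, NaCl 100 mM, MgCl2 5 mM, pH 7.5) with 5 µg saponin, 10 µM GDP, 0.1 nM [γ-35S]GTP and test lipid. Incubation was 30 min at 30°C. Bound label was separated by GF/C filtration and scintillation counted. EC50 is the mean of three experiments.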

The target in assay [2] is Sphingosine 1-phosphate receptor 2 (Homo sapiens, UniProt O95136). The assay is described as follows: In vitro binding affinity towards human Sphingosine 1-phosphate receptor 2 expressed in HEK293T cells was determined using [gamma-35S]-GTP as radioligand; na denotes not active. It is filed as cell-based. Conditions: hek-293t; call rule not given here. Summed up:
as §1

For assay [3], the target named is T2, Sphingosine 1-phosphate receptor 3 (Homo sapiens, UniProt Q99500). Description: In vitro binding affinity towards human Sphingosine 1-phosphate receptor 3 expressed in HEK293T cells was determined using [gamma-35S]-GTP as radioligand; na denotes not active. It is filed as cell-based. Particulars: hek-293t. Summed up: as §1
T2 sequence (Q99500 whole entry): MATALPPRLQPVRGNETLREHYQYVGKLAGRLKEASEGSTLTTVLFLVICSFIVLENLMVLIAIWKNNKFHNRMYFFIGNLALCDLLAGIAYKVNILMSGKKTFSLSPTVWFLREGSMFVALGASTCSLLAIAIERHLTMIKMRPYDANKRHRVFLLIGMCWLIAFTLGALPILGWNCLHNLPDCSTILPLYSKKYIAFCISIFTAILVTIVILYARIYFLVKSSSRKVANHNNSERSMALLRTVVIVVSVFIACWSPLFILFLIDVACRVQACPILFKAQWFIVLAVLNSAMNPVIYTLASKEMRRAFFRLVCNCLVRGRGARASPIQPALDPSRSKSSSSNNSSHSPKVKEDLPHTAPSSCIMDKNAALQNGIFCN
The target of assay [4] is T3, Sphingosine 1-phosphate receptor 5 (Homo sapiens, UniProt Q9H228). The assay is described as follows: In vitro binding affinity towards human Sphingosine 1-phosphate receptor 5 expressed in HEK293T cells was determined using [gamma-35S]-GTP as radioligand; na denotes not active. It is filed as cell-based. Particulars: hek-293t. Put shortly:
as §1

Assay [5] addresses T4, Sphingosine 1-phosphate receptor 1 (Homo sapiens, UniProt P21453). The assay is described as follows: In vitro binding affinity towards human Sphingosine 1-phosphate receptor 1 expressed in HEK293T cells was determined using [gamma-35S]-GTP as radioligand; partial agonist. The class given is cell-based, HEK-293T. Put shortly:
as §1

Assay [6] has as its target T3, Sphingosine 1-phosphate receptor 5. The assay is described as follows: In vitro binding affinity towards human Sphingosine 1-phosphate receptor 5 expressed in HEK293T cells was determined using [gamma-35S]-GTP as radioligand; partial agonist. The class given is cell-based, HEK-293T. Put shortly:
as §1

Assay [7] addresses T4, Sphingosine 1-phosphate receptor 1. The assay is described as follows: In vitro binding affinity towards human Sphingosine 1-phosphate receptor 1 expressed in HEK293T cells was determined using [gamma-35S]-GTP as radioligand. The class given is cell-based, HEK-293T.
Assay [8] concerns the target T2, Sphingosine 1-phosphate receptor 3. Description: In vitro binding affinity towards human Sphingosine 1-phosphate receptor 3 expressed in HEK293T cells was determined using [gamma-35S]-GTP as radioligand. It is filed as cell-based, HEK-293T.

Sphingosine 1-phosphate receptor 2, sequence (O95136 whole entry): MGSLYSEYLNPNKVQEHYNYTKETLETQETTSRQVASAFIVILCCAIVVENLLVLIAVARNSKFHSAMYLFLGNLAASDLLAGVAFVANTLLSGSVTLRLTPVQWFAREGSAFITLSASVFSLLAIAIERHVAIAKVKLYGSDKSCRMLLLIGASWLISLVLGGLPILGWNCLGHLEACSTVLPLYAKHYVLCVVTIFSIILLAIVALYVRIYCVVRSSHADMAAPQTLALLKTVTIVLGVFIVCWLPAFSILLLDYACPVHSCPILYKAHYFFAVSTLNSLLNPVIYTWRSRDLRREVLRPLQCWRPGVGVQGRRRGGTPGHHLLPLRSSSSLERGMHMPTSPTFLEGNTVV
T3 sequence (Q9H228 whole entry): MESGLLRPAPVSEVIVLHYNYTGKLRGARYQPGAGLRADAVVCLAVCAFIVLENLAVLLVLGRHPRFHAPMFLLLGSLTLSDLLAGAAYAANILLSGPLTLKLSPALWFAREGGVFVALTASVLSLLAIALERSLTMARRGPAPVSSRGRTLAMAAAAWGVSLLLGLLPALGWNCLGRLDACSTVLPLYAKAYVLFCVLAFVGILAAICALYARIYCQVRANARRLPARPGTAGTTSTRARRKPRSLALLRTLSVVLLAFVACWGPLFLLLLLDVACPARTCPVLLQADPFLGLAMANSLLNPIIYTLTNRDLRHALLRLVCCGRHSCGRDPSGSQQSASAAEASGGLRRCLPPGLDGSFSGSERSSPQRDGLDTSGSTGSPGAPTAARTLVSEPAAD
T4 sequence (P21453 whole entry): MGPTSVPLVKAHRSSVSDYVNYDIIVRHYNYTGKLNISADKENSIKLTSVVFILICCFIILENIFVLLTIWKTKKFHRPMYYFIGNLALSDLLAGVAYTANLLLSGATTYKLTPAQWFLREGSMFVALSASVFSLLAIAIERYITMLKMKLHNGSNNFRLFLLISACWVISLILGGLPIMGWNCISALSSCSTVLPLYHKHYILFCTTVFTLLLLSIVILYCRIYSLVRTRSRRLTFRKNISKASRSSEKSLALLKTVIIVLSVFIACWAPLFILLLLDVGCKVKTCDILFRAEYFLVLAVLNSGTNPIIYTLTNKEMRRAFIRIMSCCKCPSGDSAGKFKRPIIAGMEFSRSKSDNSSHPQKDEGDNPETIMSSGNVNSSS

A word on the EC50: it is the concentration needed to bring the measured effect to its halfway point. Take `CCCCCCCCc1ccc2[nH]c([C@@H](N)[C@@H](C)O)nc2c1.O=C(O)C(F)(F)F`: the EC50 in assay [1] is 33000 nM; in assay [2] it was “Not Active”; in assay [3], “Not Active”; in assay [4], “Not Active”; in assay [5], 2900 nM.

Consider `CCCCCCCCc1ccc2[nH]c([C@@H](N)[C@@H](C)OP(=O)(O)O)nc2c1.O=C(O)C(F)(F)F`, for which the concentration for a half-maximal effect (EC50) is 94 nM in assay [1]; “Not Active” in assay [2]; “Not Active” in assay [3]; 240 nM in assay [5]; 77 nM in assay [6].

With `CCCCCCCCc1ccc2[nH]c([C@@H](N)COP(=O)(O)O)nc2c1.COC(=O)C(F)(F)F`, the EC50 in assay [1] is 48 nM; in assay [2], “Not Active”; in assay [3], “Not Active”; in assay [5] it was 37 nM; in assay [6], 6.6 nM.

As for `CCCCCCCCc1ccc2[nH]c([C@H](N)CO)nc2c1.O=C(O)C(F)(F)F`, the EC50 is 1600 nM in assay [1]; “Not Active” in assay [2]; “Not Active” in assay [3]; 330 nM in assay [5]; 390 nM in assay [6].

For `CCCCCCCCCCCCC/C=C/[C@@H](O)[C@@H](N)COP(=O)(O)O`, the results for the 50% effective concentration (EC50) in assay [7], in assay [8] and in assay [1] were 20 nM, 1.2 nM and 37 nM, respectively.

Turning to `CCCCCCCCc1ccc2[nH]c([C@H](N)COP(=O)(O)O)nc2c1.COC(=O)C(F)(F)F`, the EC50 in assay [1] was 36 nM; in assay [2] it was “Not Active”; in assay [3], “Not Active”; in assay [5], 21 nM; in assay [6], 8.2 nM.

In the case of `CCCCCCCCc1ccc2[nH]c([C@@H](N)CO)nc2c1.O=C(O)C(F)(F)F`, the EC50 in assay [1] is 4200 nM; in assay [2], “Not Active”; in assay [3], “Not Active”; in assay [5], 2100 nM; in assay [6] it was 2400 nM.

Regarding `CCCCCCCCc1ccc2[nH]c(C(C)(N)COP(=O)(O)O)nc2c1.O=C(O)C(F)(F)F` (stereo not drawn), the EC50 was 1200 nM in assay [1]; “Not Active” in assay [2]; “Not Active” in assay [3]; 1000 nM in assay [5]; 370 nM in assay [6].

(Values after ChEMBL document CHEMBL1137873, “Synthesis of benzimidazole based analogues of sphingosine-1-phosphate: discovery of potent, subtype-selective S1P4 receptor agonists” (Bioorg Med Chem Lett, 2004).)
